According to ChEMBL document CHEMBL2157971, “Antitumor agents 294. Novel E-ring-modified camptothecin-4β-anilino-4'-O-demethyl-epipodophyllotoxin conjugates as DNA topoisomerase I inhibitors and cytotoxic agents” (Bioorg Med Chem, 2012):
Active and inactive are the calls of the source. No cut-off for these calls is given here.

Tests used:
[1] = test system: KB; assay: Antiproliferative activity against human KB cells after 72 hrs by […] blue dye assay; assay type: functional, cell-based
In short: (§1)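 KB, etoposide-resistant KB/7D (kept in 7 µM etoposide), CPT-resistant KB CPT 100 (kept in 100 nM CPT) and revertant KB CPT 100rev cells, all grown in RPMI 1640 with 10% FBS. Log-phase cells seeded at 5000 cells/mL and exposed to a range of drug concentrations for 72 h. Growth read by […] blue dye assay; IC50 = 50% growth inhibition. Resistance ratio = KBCPT100 IC50 over KB IC50.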

[2] = Antiproliferative activity against human camptothecin-resistant KBCPT100 cells after 72 hrs by […] blue dye assay; assay type: functional, cell-based; details: KBCPT100, 72 h; in short: as §1
[3] = Antiproliferative activity against human partially revertant camptothecin-resistant KBCPT100 cells after 72 hrs by […] blue dye assay; assay type: functional, cell-based; details: KBCPT100, 72 h; in short: as §1
[4] = Antiproliferative activity against human VP16-resistant KB-7d cells overexpressing MRP after 72 hrs by […] blue dye assay; assay type: functional, cell-based; details: KB7D; in short: as §1
[5] = Resistance ratio of IC50 for human camptothecin-resistant KBCPT100 cells to IC50 for human KB cells; assay type: functional; in short: as §1
[6] = target: T1, DNA topoisomerase 1 (Homo sapiens) (UniProt P11387); assay: Inhibition of DNA topoisomerase 1 in human KB cells using [C14]thymidine assessed as protein-linked DNA breaks formation at 2.5 uM after 30 mins by […]; assay type: cell-based
T1 sequence (whole entry): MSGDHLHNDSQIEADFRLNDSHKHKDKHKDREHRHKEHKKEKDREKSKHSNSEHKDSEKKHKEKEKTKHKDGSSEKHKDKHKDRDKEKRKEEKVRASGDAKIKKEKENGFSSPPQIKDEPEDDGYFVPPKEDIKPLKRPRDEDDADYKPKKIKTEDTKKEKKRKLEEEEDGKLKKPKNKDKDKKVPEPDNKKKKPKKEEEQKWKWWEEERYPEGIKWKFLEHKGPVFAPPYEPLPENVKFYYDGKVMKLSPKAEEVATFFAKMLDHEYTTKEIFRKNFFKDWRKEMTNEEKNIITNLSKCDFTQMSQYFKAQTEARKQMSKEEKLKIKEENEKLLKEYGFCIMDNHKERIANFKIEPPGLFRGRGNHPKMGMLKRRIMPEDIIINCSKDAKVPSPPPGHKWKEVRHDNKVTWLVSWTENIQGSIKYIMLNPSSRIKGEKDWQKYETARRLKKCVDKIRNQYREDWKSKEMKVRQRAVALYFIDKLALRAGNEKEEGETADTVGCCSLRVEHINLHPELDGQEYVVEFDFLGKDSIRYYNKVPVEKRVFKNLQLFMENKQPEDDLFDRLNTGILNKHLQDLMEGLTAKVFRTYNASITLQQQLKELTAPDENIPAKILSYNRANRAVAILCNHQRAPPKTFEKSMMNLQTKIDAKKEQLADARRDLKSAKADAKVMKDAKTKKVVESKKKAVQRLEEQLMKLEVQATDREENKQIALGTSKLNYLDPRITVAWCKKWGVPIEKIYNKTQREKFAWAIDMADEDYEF
In short: (§2)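 KB cells labeled with [14C]thymidine for 24 h, then treated with compound (2.5 or 22.5 µM) at 37 °C. Protein-linked DNA breaks quantified by potassium-SDS co-precipitation.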

[7] = target: T1, DNA topoisomerase 1 (Homo sapiens); assay: Inhibition of recombinant DNA topoismerase1-mediated cleavage activity at 25 uM after 15 mins by […]
In short: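 32P-labeled ON5/ON4 oligoduplex (50 fmol) incubated with purified recombinant topoisomerase I (220 fmol) ± compound (25 µM) at 37 °C for 15 min. Stopped with SDS (0.5% final), then proteinase K digestion (1 mg/mL final). Cleavage products resolved on 20% denaturing urea/polyacrylamide gel.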

[8] = target: T1, DNA topoisomerase 1 (Homo sapiens); assay: Inhibition of recombinant DNA topoisomerase1-mediated topo1-linked DNA relegation activity at 25 uM after 30 mins by […]
In short: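 Suicide topo I cleavage complex pre-formed on radiolabeled oligoduplex. Religation started by adding 5 pmol of 13-mer ON6 with compound present, at 37 °C. 25-mer religation product resolved on 20% urea/polyacrylamide gel and quantified by phosphorimager.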

[9] = Inhibition of DNA topoisomerase 2-mediated [alpha32P]dCTP-labelled pBR322 cleavage up to 25 uM after 30 mins by agarose gel electrophoresis
[10] = Inhibition of DNA topoisomerase 2-mediated relegation activity at 250 uM after 30 mins by agarose gel electrophoresis
[11] = test system: KB; assay: Ratio of VP16 IC50 to compound IC50 for human KB cells; assay type: functional
[12] = target: T1, DNA topoisomerase 1 (Homo sapiens); assay: Inhibition of DNA topoisomerase 1 in human KB cells using [C14]thymidine assessed as protein-linked DNA breaks formation at 22.5 uM after 30 mins by […]; assay type: cell-based; in short: as §2

Row | Structure (SMILES) | IC50 [1] [nM] | IC50 [2] [nM] | IC50 [3] [nM] | IC50 [4] [nM] | Ratio IC50 [5] | inhibition [6] | inhibition [7] | inhibition [8] | inhibition [9] | inhibition [10] | Ratio IC50 [11] | fold change (FC) [12]
1 | CC[C@@]1(O)C(=O)OCc2c1cc1n(c2=O)Cc2c-1nc1ccccc1c2/C=N\c1ccc(N[C@@H]2c3cc4c(cc3[C@@H](c3cc(OC)c(O)c(OC)c3)[C@H]3C(=O)OC[C@@H]32)OCO4)cc1 | 24.5 | 95 | 44 | 37.5 | 2.8 | Active | inactive | Active | inactive | Active |  | 
2 | COc1cc([C@@H]2c3cc4c(cc3[C@@H](O[C@@H]3O[C@@H]5CO[C@@H](C)O[C@H]5[C@H](O)[C@H]3O)[C@H]3COC(=O)[C@H]23)OCO4)cc(OC)c1O [ETOPOSIDE] | 475 | 336 | 374 | 55000 |  |  |  |  |  |  |  | 
3 | CC[C@@](O)(C(=O)NC(C)C)c1cc2n(c(=O)c1CO)Cc1c-2nc2ccccc2c1/C=N\c1ccc(N[C@@H]2c3cc4c(cc3[C@@H](c3cc(OC)c(O)c(OC)c3)[C@H]3C(=O)OC[C@@H]32)OCO4)cc1 | 42.5 | 120 | 57 | 50 | 2.8 | Active | inactive | Active | inactive | Active | 10 | 
4 | CC[C@@]1(O)C(=O)OCc2c1cc1n(c2=O)Cc2c-1nc1ccccc1c2/C=N\c1ccccc1N[C@@H]1c2cc3c(cc2[C@@H](c2cc(OC)c(O)c(OC)c2)[C@H]2C(=O)OC[C@@H]21)OCO3 | 37 | 112 | 70 | 70 | 2.8 | Active | inactive | Active | inactive | Active |  | 
5 | CC[C@@]1(O)C(=O)OCc2c1cc1n(c2=O)Cc2cc3ccccc3nc2-1 [CAMPTOTHECIN] | 8.8 | 423 | 24 | 6.8 | 48 |  |  |  |  |  |  | 
6 | CC[C@@](O)(C(=O)NC(C)C)c1cc2n(c(=O)c1CO)Cc1c-2nc2ccccc2c1/C=N\c1ccccc1N[C@@H]1c2cc3c(cc2[C@@H](c2cc(OC)c(O)c(OC)c2)[C@H]2C(=O)OC[C@@H]21)OCO3 | 60 | 206 | 141 | 61 | 2.8 |  | inactive | Active | inactive | Active | 8 | 7
